Results from different studies.
Compare with care: the assays were run in different laboratories.
Target: Serine/threonine-protein kinase D2 (PRKD2, Homo sapiens, UniProt Q9BZL6)
One construct used (Q9BZL6 1-878): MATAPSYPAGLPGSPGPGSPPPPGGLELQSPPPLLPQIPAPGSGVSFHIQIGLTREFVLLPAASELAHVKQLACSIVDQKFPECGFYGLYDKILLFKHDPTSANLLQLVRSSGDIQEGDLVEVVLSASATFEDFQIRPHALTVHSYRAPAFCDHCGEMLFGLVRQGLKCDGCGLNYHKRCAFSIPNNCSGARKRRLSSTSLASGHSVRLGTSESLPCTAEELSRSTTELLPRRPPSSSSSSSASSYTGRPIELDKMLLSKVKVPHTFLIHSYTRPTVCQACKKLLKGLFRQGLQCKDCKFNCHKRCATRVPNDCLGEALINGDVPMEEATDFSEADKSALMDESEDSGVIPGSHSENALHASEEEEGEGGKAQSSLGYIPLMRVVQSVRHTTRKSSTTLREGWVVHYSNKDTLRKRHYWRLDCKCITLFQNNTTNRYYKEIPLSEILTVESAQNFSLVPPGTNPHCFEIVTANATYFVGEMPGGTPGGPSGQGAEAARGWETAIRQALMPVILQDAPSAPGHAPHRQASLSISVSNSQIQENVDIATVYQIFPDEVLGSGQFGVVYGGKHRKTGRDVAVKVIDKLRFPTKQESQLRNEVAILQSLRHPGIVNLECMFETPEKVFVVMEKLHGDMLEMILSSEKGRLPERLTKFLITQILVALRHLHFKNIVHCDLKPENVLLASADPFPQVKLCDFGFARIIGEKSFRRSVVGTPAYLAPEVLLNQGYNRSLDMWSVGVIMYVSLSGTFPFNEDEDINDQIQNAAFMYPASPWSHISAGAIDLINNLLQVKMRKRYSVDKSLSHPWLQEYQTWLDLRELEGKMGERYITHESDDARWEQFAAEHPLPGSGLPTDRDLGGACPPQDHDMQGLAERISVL

Structure (SMILES) | test | setting | remaining binding [%]
CNCc1ccccc1-c1csc([C@H](C)Nc2nc(C)nc3cc(OC)c(OC)cc23)c1 | cell-free assay, competition with immobilised ligand | 1 µM | 99
O=C(NCCCN1CCOCC1)c1ccc(Nc2nccc(-c3cc4ccccc4s3)n2)cc1 | binding, competition with immobilised ligand | 1 µM | 36
C=CC(=O)N1CCC(C(=O)NCC(=O)N2CCN(c3nc(-c4cnc(N)nc4C(F)F)nc(N4CCOCC4)n3)CC2)CC1 | binding, competition with immobilised ligand | 1 µM | 100
CC1CCCN1c1nccc(-c2cnn3ncccc23)n1 (stereo not shown) | binding | 1 µM | 85
Cn1cc(Cl)c2c(Oc3c(F)cc(Nc4cc(Cl)nc(N)n4)cc3F)ccnc21 | cell-free assay, competition with immobilised ligand | 0.1 µM | 91
Cc1cnn2ncc(-c3ccnc(N(C)C)n3)c2c1 | binding | 1 µM | 100
CS(=O)(=O)N1CCCC(NC(=O)[C@H](CCC2CCCCC2)NC(=O)c2ccc(CNC(=O)c3cnc4ccccn34)cc2)C1 (stereo partly shown) | cell-free assay, competition with immobilised ligand | 0.1 µM | 100
C[C@@H](c1ccc(-n2cnc3c(N)ncnc32)cc1)N1CCc2nn(C)c(Cc3ccccc3)c2C1=O | binding, competition with immobilised ligand | 0.1 µM | 99
CCCCN(CCCC)C(=O)CN1C[C@@H](c2cc(OC)c3c(c2)OCO3)[C@H](C(=O)O)[C@H]1CC(C)(C)CCC | cell-free assay, competition with immobilised ligand | 1 µM | 90.6
C[C@H]1CCN(c2nccc(-c3cnn4ncccc34)n2)C1 | binding | 1 µM | 82
O=C(c1ccc(Nc2ncc(Cl)c(-c3cc4ccccc4s3)n2)cc1)N1CCC(N2CCCC2)CC1 | binding, competition with immobilised ligand | 1 µM | 21
COc1cnc(Nc2cccc(S(N)(=O)=O)c2)nc1N1CCN(c2ccccc2)CC1 | binding, competition with immobilised ligand | 1 µM | 98
COc1ccnn2ncc(-c3ccnc(N(C)C)n3)c12 | binding | 1 µM | 92
CCN1CCN(Cc2ccc(C(=O)Nc3ccc(C)c(Oc4ccc5c(c4)CC(=O)N5)c3)cc2C(F)(F)F)CC1 | binding, competition with immobilised ligand | 1 µM | 95
COc1ccc2cc(OCC3(C(=O)O)CN(C(=O)c4ccc(F)cc4)C3)ccc2c1 | cell-free assay, competition with immobilised ligand | 1 µM | 93
O=C(Nc1c[nH]nc1C(=O)NC1CCNCC1)c1cc(F)cc(F)c1 | binding, competition with immobilised ligand | 1 µM | 100
CNC(=O)[C@@H]1CC[C@@H](n2c(-c3ccc4cnccc4c3)nc3ccc(C(=O)NCc4cccc(C(N)=O)c4)cc32)C1 | binding, competition with immobilised ligand | 1 µM | 90
O=C(Nc1cccnn1)N1CCC(=Cc2cccc(Oc3ccc(C(F)(F)F)cn3)c2)CC1 | cell-free assay, competition with immobilised ligand | 1 µM | 94
N[C@@H]1CCN(c2nccc(-c3cnn4ncccc34)n2)C1 | binding | 1 µM | 94
O=C(c1ccc(Nc2nccc(-c3cc4ccccc4s3)n2)cc1)N1CCC(N2CCCC2)CC1 | binding, competition with immobilised ligand | 1 µM | 48
CN(CCCC(F)(F)F)c1nccc(-c2cnn3ncccc23)n1 | binding | 1 µM | 99
N#Cc1ccc(Nc2ccc3[nH]c(=O)[nH]c3c2)c(Cl)c1 | cell-free assay, competition with immobilised ligand | 1 µM | 100
